Source: the EternaBench riboswitch data

Test system: MS2 coat protein
Experiment: apparent Kd, MS2 coat protein; higher = weaker binding; RNA-MaP array; FMN 200 µM where present
How it was run: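 Stalled E. coli RNA polymerase transcribed each design on Illumina sequencing-chip clusters. The clusters were titrated with SNAP-549-labelled MS2 coat protein, starting at 0.7 or 1.5 nM and doubling up to 3 µM, first without ligand and then with constant ligand, in 100 mM Tris-HCl pH 7.5, 80 mM KCl, 4 mM MgCl2, BSA, DTT, yeast tRNA and Tween-20. Green signal was normalised to red-channel RNA signal and to the control-cluster median Fmax. The apparent Kd is the median of filtered binding-curve fits made for each cluster.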

[1] = designed as: OFF switch for flavin mononucleotide, no ligand
[2] = ligand present: flavin mononucleotide, designed as: OFF switch for flavin mononucleotide
[3] = designed as: ON switch for flavin mononucleotide, no ligand
[4] = ligand present: flavin mononucleotide, designed as: ON switch for flavin mononucleotide

Sequence	apparent Kd [1]	apparent Kd [2]	apparent Kd [3]	apparent Kd [4]
GGAGAGUCAGGAUAUACAUGAGGAUCACCCAUGUUGGAAAGUGGAGGGACGGGAGUCCGUAGAAGGGACGAGAG	34.4 nM	27.7 nM	–	–
UGCUGGCGAGGAUAUGCUCGGGAUGCUAGUCGCGCGGUUGCACAUGAGGAUCACCCAUGUAGAAGGUGUCUGUG	170 nM	169 nM	–	–
AAGGAUAGAGGAUAUACAUAGAUACAGAUUCAUGUAGAACUACAUGAGGAUCACCCAUGUAGAAGGCUAUCCUA	32.9 nM	239 nM	–	–
CAUGUCCUCACAGGAUAUGCAAUGUAUUUCAUUGCAGAAGGGUGAACACAUGAGGAUCACCCAUGUGGACAUGAUAUAUUUAAG	–	–	529 nM	63.4 nM
CAAUGUACCUAGGAUAUAACCUACGACAUUGGGUUAGAAGGAGGAACAUGAGGAUCACCCAUGUGACUUCGCAA	10 nM	11.9 nM	–	–
GUUGUGUAUGUAGGAUAUGCGAAGCAAAGCUUCGCAGAAGGACAUGAGGAUCACCCAUGUAUUGCGGUCUGCGUUCAGAUCGCU	43.5 nM	181 nM	–	–
AAGAGACAUCAGAAGGGAGCCCGAAAGCGCAGCUCAGGAUAUGAGAUCUUAUGUAGUACGACAUGAGGAUCACCCAUGUCCGCG	–	–	74.3 nM	10.2 nM
UUACCUUAUGAGAAGGCGAUCAUGAAACAUGAUCGAGGAUAUCAUGUAAACAUGAGGAUCACCCAUGUAUGGGUAUUAUGGUAG	–	–	133 nM	32.5 nM
AGUGUCAUCGAGAAGGCCUCAACAUGAGGAUCACCCAUGUUGCAAAAUGGGAGGAUAUCGCAAAAACAGCUACGUUUCGUAGCA	–	–	45.4 nM	7.43 nM
GCGCCAUUGCAAGGAUAUCCUACAGAGGGUGCAGGAGAAGGUGCAUUGGUGAGACUAUAGGACAUGAGGAUCACCCAUGUACCU	–	–	14.8 nM	17.9 nM
AUGGUACAUGAGGAUCACCCAUGUCAGGAUAUCGGCUUUAACGUGAAAAGAGUGUUAGCGAGAAGGGACUGCUC	23.6 nM	28.7 nM	–	–
CUGAUGUUAGGAUAUCAGGUCACGCGCGAAGGCGCGCGGCAUGAGAAGGAACAUGAGGAUCACCCAUGUGACGA	42.8 nM	160 nM	–	–
AGUCGGAGCAGAGGAUAUACAUGAGGAUCACCCAUGUAAAUGGAAUAAGCCUGGAAACAGGCAAUGUAGAAGGCUGCUCCGACA	75 nM	716 nM	–	–
CUGAGCUCAGGAUAUACAUGAGGAUCACCCAUGUGUUCCUGCGACGUUAGUUGCACAUGUAGAAGGGAGUUCGG	272 nM	57.8 nM	–	–
GGCAGCUCAGGAUAUAGUUAAAACGACAUGAGGAUCACCCAUGUGACUGAUAUGCGGCGCCUAGAAGGGAGGUGCC	18.9 nM	18.2 nM	–	–
AGCAUGUGAGGAUAUGCGGACUCCGGUAAAGCUGGAGUCCAGUAGAAGGCACAUGAGGAUCACCCAUGUGAUAA	85.6 nM	106 nM	–	–
UGUUUGUGAGGAUAUCCAAUAUAUGACAUGAGGAUCACCCAUGUUUCCACUCGUACCUCCGGAGAAGGCACUGCGU	29.1 nM	26 nM	–	–
CCUCGACGGUAGGAUAUCGUCAAACUAUUGUGAUGAGAAGGACUGACAUGAGGAUCACCCAUGUUAACGUGAUG	18 nM	26.2 nM	–	–
UAAUAAAACGAUCGGCGGUCCAUACAUGAGGAUCACCCAUGUAGAAGGGACUCUACAAAGUAGAGUCAGGAUAUACAAGAUCGA	8.19 nM	108 nM	–	–

Sequence	apparent Kd [1]	apparent Kd [2]	apparent Kd [3]	apparent Kd [4]
AUCAGCUCGUCAGGAUAUACGUCACUGCGUCAGCAGGGUGGUAAGAUCACAUGAGGAUCACCCAUGUAGAAGGGACGAGCUGAU	23 nM	404 nM	–	–
UAUGUUUUAGGAUAUUGUACUGCUGACAUGAGGAUCACCCAUGUAUGCUAACUCGGCUGUCGAGAAGGAGAAUAUG	64.3 nM	56 nM	–	–
AGAAAACAUGAGGAUCACCCAUGUAGAAAUAUGGGAGGAUAUACAAAGACGAAAGUCAAGGUAGAAGGCCUAAAGA	–	–	86.7 nM	27.4 nM
CAGUACUGAGGAUAUACAUGAGGAUCACCCAUGUCCUAAAAGUAGGAUACUACUAUUAGUAGAAGGCAGUACUG	17.9 nM	190 nM	–	–
UGUGGGUGAUCAGGAUAUCCGUAUACAUGAGGAUCACCCAUGUCCUUGCUCAGCCGGGUAAGUUUGGAGAAGGGAUCAUCAAAU	–	–	357 nM	32.1 nM
AUGCUAGUGUGAGGAUAUUAACAUGAGGAUCACCCAUGUUGGAAGUACACGACAUGAGGUACAUUUAAGAAGGUACAUUAGCAU	145 nM	161 nM	–	–
AAGAAACAUGAGGAUCACCCAUGUCAGGAUAUCUCGAAAAGCAUAGAAAUAUGCGAAGAGAGAAGGGACAAGAA	65 nM	57 nM	–	–
GGACCUCCUGAGGAUAUUGCAUCACCCGACUGAUAAGAAGGCAGAACAUGAGGAUCACCCAUGUGGGUACUCGG	32.3 nM	36.1 nM	–	–
GGCGGAGACGUUAACAUGAGGAUCACCCAUGUCGAAGGAGAUGAGGAUAUCGCACACGAUGUGUGUGAGAAGGCAUGGUCUGCC	–	–	67.4 nM	15.4 nM
UACAGACAUGAGGAUCACCCAUGUAAGGAUAUCGGUACCGAUGGUAUAAUCUACUCGGCGAGAAGGUACAGUGU	23.1 nM	26.7 nM	–	–
UAUGUGUCAGGAUAUGGAUUAGUUCGGGAUUCGGAACUGGUUCAGAAGGGACAUGAGGAUCACCCAUGUUUUUC	33.1 nM	169 nM	–	–
UGAUCGAGAGAUCUUAGAUUCUGGUAGGAUAUACAUUAAAAGCGCUUUACAUGAGGAUCACCCAUGUAGAAGGACUAGAGUCUA	7.51 nM	9.42 nM	–	–
AAAAAAAAUGUGUAGGAUAUCAGUAAAAAUACAUGAGGAUCACCCAUGUUCAAAAAAAAAAAAACUGAGAAGGACACGGAUGGUCC	–	–	120 nM	55.9 nM
CUGAGGUCAGGAUAUGCAUGGCGGGACUUGCGUCGUGGCGUGGAGAAGGGACAUGAGGAUCACCCAUGUGGAGA	83 nM	81.1 nM	–	–
UUUUUAUUUAUAGGAUAUGGAAACAUGAGGAUCACCCAUGUAUGAUAAGAUAAAUUAUGAUAUAGCCAGAAGGAUAUUAUUUUU	–	–	28.5 nM	35.9 nM
CCAUAUAAAUAAGGAUAUUAAGUUGAUUAUCCUCAAACAUGAGGAUCACCCAUGUAUAGUCUUAUUAAGAAGGUAUAGUGUUGG	–	–	608 nM	545 nM
GGUGCGUUUGUGAGGAUAUGCUGGUCCUUGGAUCAGCAGAAGGCACAUGAGGAUCACCCAUGUGGUGUCCGUCC	222 nM	117 nM	–	–
GGAUAGGACAGAGGAUAUACGUGCUAGAGAUACUAGCAGAAUUUCCUCACAUGAGGAUCACCCAUGUAGAAGGCUGUCCUAUCG	12.2 nM	216 nM	–	–
ACAUGAGGAUCACCCAUGUACAGGGUUUAGUUUCAUUGUUUGAAGGAUAUACUUAGUUAGUUGUUGUAGAAGGUCAUAUUUUAU	203 nM	265 nM	–	–

Sequence	apparent Kd [1]	apparent Kd [2]	apparent Kd [3]	apparent Kd [4]
CCUAUGUGAGGAUAUCACUGGUCUUCUCACUGGAUGACCAGUGAGAAGGCACAUGAGGAUCACCCAUGUCGGUG	436 nM	349 nM	–	–
CUCACGUUAGUAGGAUAUCCGACAUGAGGAUCACCCAUGUCACUACGCCGAUAGGGAAGGUGUAAGGAGAAGGGCUGAUAAAUA	–	–	124 nM	92.9 nM
UGGUACUAGGGAGGAUAUGGGAAGAUACAUGAGGAUCACCCAUGUUUAAGAGUGCCGAGAGGCAACUAGAAGGCCCUAGUACCU	–	–	1030 nM	83 nM
CGGAAUUGUACAGGAUAUGAGGGUGCCUGAGCCUCAGAAGGGUAGACCGACAUGAGGAUCACCCAUGUAUGUGGAUAACGUCCG	–	–	75.5 nM	336 nM
UAUGGGUGUGUGAGGAUAUACGAAGGCAGUGGCCAGUAGAAGGUACAUGAGGAUCACCCAUGUGUCCAAAAGUG	14.1 nM	18.4 nM	–	–
GAUCAGAUAGGAUAUACAGGCUCGUCUUUAUAUUGAUCCCGACAUGAGGAUCACCCAUGUAGAAGGAUCAGAUC	16.4 nM	45.7 nM	–	–
UCCACUACUGAGAAGGGAUACAUAUAAUUCUAGUCAGGAUAUCGAUACAGUGCAGCAUGAGGACAUGAGGAUCACCCAUGUAUU	–	–	18.9 nM	16 nM
UUAGGAUCAGGAUAUGAUGUUUUAAACAUGAGGAUCACCCAUGUAGAUCCUGAAUCAACAUCAGAAGGGAUAAUUU	56.6 nM	184 nM	–	–
GUGCGGUAGGAGAAGGACGGAGGCUUCUUUACAUACAUGAGGAUCACCCAUGUAGGAUAUCCUACCUCACGCGGCCUCCUUCUG	5.4 nM	5.5 nM	–	–
GCUAAGAGUGUGAGGAUAUGCUGGUCCUUGGAUCAGCAGAAGGCACAUGAGGAUCACCCAUGUGAAAACUUAGC	23.3 nM	89.6 nM	–	–
UAUCUAUUUAUGGGAUUAGAAUAUGAGGAUAUCAUUUAUUUAUACAUGAGGAUCACCCAUGUUACUGAGAAGGCAUAUUUAAUA	–	–	13.4 nM	7.47 nM
AAACCGUAAAUGCGGGCAUGUACACAGGAUAUCCCGUGACAUGAGGAUCACCCAUGUAACACAUUGGAGAAGGGUGUUCACGUA	–	–	177 nM	19.6 nM
CUGAGCUGAGGAUAUACAUGAGGAUCACCCAUGUUUUGUAGUUAGUGAAGAAGUAGUUGUAGAAGGCAGUUCGG	51.3 nM	255 nM	–	–
AACAGUACAGGAUAUACAUGAGGAUCACCCAUGUGAUAAUUAAGUGGCGUACCACAAAGUAGAAGGGUACUGGA	37.9 nM	153 nM	–	–
AGCGUGUAAGGAUAUACGUCGGAUAGCGAAUGCUGUCCCUAGUAGAAGGUACAUGAGGAUCACCCAUGUGUCCA	23.3 nM	70.1 nM	–	–
CGAGUACAUGAGGAUCACCCAUGUAAUGAAUUGUCAGGAUAUGGAGAUUGAUGACAUGCGCCAGAAGGGACAUCUG	–	–	49.7 nM	40.8 nM
CGCUACUACCAGAAGGACAUGAGGAUCACCCAUGUAGGAUAUGGGUUACACGUUCCUGUGUUUUGUUACUACGCUACGUAUGCG	–	–	621 nM	29 nM
AGCCUUAGAGGAUAUACAUGAUCCUCCAUCGCGAAAGGGCUACAUGAGGAUCACCCAUGUAGAAGGCUGAGGGA	20.1 nM	33.6 nM	–	–
